Measured values as given in ChEMBL document CHEMBL2169768, “Synthesis and preliminary biological profile of new NO-donor tolbutamide analogues” (Bioorg Med Chem Lett, 2012).
The source made the active and inactive calls. No cut-off for these calls is given here.

Key:
INS-1E [1] = test: (§1) Induction of glucose-stimulated insulin release from rat INS-1E cells at 200 uM after 1 hr by coated charcoal immunoassay in presence of 2 mM glucose; type: functional
Summary of the method: (§2)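 INS-1E cells at passages 54–65 were kept in RPMI 1640 with 10% heat-inactivated FCS, pyruvate, 2-mercaptoethanol, glutamine and HEPES, and were seeded at 4 x 10^4 cells/cm2. After 48 h they were preincubated 1 h at 37 °C in KRBH with 0.5% BSA and 1 or 2 mM glucose. They were then exposed 1 h at 37 °C to glucose ± compound (100 or 200 µM). Secreted insulin was measured by RIA against a rat insulin standard. Data are mean ± SEM.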

[2] = Antiaggregatory activity in human platelet-rich plasma assessed as inhibition of collagen-induced aggregation at 300 uM pretreated 10 mins before addition of stimulus measured after 10 mins; type: functional
Summary of the method: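 Collagen-triggered aggregation in human platelet-rich plasma, by a method described in earlier work. Inhibition is taken relative to control samples. IC50 is obtained by nonlinear regression where it can be calculated. Otherwise percent inhibition is reported at the top concentration tried, 300 µM.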

[3] = Induction of nitrite production in rat INS-1E cells assessed per well at 200 uM after 2 hrs by Griess method in presence of 2 mM glucose; type: functional
Aorta [4] = test: Vasodilatory activity in Wistar rat thoracic aorta assessed as relaxation of L-phenylephrine-induced contraction after 120 mins; type: functional, tissue-based; conditions: for EC50: 2 h
INS-1E [5] = test: Induction of glucose-stimulated insulin release from rat INS-1E cells at 200 uM after 1 hr by coated charcoal immunoassay in presence of up to 4 mM glucose; type: functional, cell-based; summary of the method: as §2
[6] = Induction of glucose-stimulated insulin release from rat INS-1E cells at 200 uM after 1 hr by coated charcoal immunoassay in presence of 2 mM glucose relative to control; type: functional; summary of the method: as §2
[7] = Induction of NO release in phosphate buffered saline of pH 7.4 after 1 hr by Griess assay in presence of 5 mM L-cysteine; type: physicochemical; conditions: buffer, pH 7.4, 1 h
[8] = Induction of glucose-stimulated insulin release from rat INS-1E cells at 100 uM after 1 hr by coated charcoal immunoassay in presence of 2 mM glucose relative to control; type: functional; summary of the method: as §2
Aorta [9] = test: Vasodilatory activity in Wistar rat thoracic aorta assessed as relaxation of L-phenylephrine-induced contraction after 120 mins in presence of 1 uM sGC inhibitor ODQ; type: functional, tissue-based; conditions: for EC50: 2 h
[10] = Induction of glucose-stimulated insulin release from rat INS-1E cells at 200 uM after 1 hr by coated charcoal immunoassay in presence of 5.6 mM glucose; type: functional; summary of the method: as §2
[11] = Induction of glucose-stimulated insulin release from rat INS-1E cells at 200 uM after 1 hr by coated charcoal immunoassay in presence of 11 mM glucose; type: functional; summary of the method: as §2
[12] = as §1; type: functional; summary of the method: as §2
liver (rat) = test: Induction of nitric oxide release from Wistar rat liver homogenate at 200 uM after 45 mins by Griess method
[13] = Antiaggregatory activity in human platelet-rich plasma assessed as inhibition of collagen-induced aggregation pretreated 10 mins before addition of stimulus measured after 10 mins in presence of 50 uM ODQ; type: functional
[14] = Induction of NO release in phosphate buffered saline of pH 7.4 after 1 hr by Griess assay in presence of 0.5 mM L-cysteine; type: physicochemical; conditions: buffer, pH 7.4, 1 h

| Structure (SMILES) | Activity (INS-1E [1]) | inhibition at 300 µM [2] | Activity [3] | Activity (Aorta [4]) | EC50 (Aorta [4]) | Activity (INS-1E [5]) | Activity [6] | Activity [7] | Activity [8] | EC50 (Aorta [9]) | Activity [10] | Activity [12] | also measured |
| --- | --- | --- | --- | --- | --- | --- | --- | --- | --- | --- | --- | --- | --- |
| O=[N+]([O-])OCC(COc1ccccc1)O[N+](=O)[O-] (stereo not drawn) | inactive | – | – | – | – | – | – | – | – | – | – | – | – |
| CCCCNC(=O)NS(=O)(=O)c1ccc(OCc2no[n+]([O-])c2-c2ccccc2)cc1 | – | 13% | 7.03 nmol | Dose-dependent effect | 2.4 µM | Active | 2.41% | < 1% | 1.83% | > 100 µM | – | – | – |
| O=[N+]([O-])OCCCOc1ccccc1 | inactive | – | – | – | – | – | – | – | – | – | – | – | – |
| CCCCNC(=O)NS(=O)(=O)c1ccc(OCc2no[n+]([O-])c2C(N)=O)cc1 | – | 5.2% | 3.47 nmol | Dose-dependent effect | 0.74 µM | – | 1.94% | 9.1% | 1.46% | 57 µM | 4.19% | 2.12% | Activity [11]: 4.92% |
| CCCCNC(=O)NS(=O)(=O)c1ccc(OCC(CO[N+](=O)[O-])O[N+](=O)[O-])cc1 (stereo not drawn) | – | 5.6% | 5.65 nmol | Dose-dependent effect | 0.9 µM | Active | – | 4.3% | – | 61 µM | 4.85% | 2.6% | Activity (liver (rat)): Active |
| CCCCNC(=O)NS(=O)(=O)c1ccc(C)cc1 [TOLBUTAMIDE] | – | 6.4% | 3.2 nmol | Dose-dependent effect | – | Active | 2.97% | – | 2.22% | – | 4.98% | 2.76% | Activity [11]: 5.45%; Activity (Aorta [9]): inactive |
| N#Cc1c(COc2ccccc2)no[n+]1[O-] | inactive | – | – | – | – | – | – | – | – | – | – | – | – |
| O=S(=O)(c1ccccc1)c1c(Oc2ccccc2)no[n+]1[O-] | inactive | – | – | – | – | – | – | – | – | – | – | – | – |
| [O-][n+]1onc(COc2ccccc2)c1-c1ccccc1 | inactive | – | – | – | – | – | – | – | – | – | – | – | – |
| NC(=O)c1c(COc2ccccc2)no[n+]1[O-] | inactive | – | – | – | – | – | – | – | – | – | – | – | – |
| CCCCNC(=O)NS(=O)(=O)c1ccc(Oc2no[n+]([O-])c2S(=O)(=O)c2ccccc2)cc1 | – | – | 22.68 nmol | Dose-dependent effect | 0.0024 µM | Active | 4.33% | – | 3.06% | 0.22 µM | – | – | IC50 [13]: 34 µM; Activity [14]: 32.1% |
| CCCCNC(=O)NS(=O)(=O)c1ccc(OCCCO[N+](=O)[O-])cc1 | – | 1.1% | 3.88 nmol | Dose-dependent effect | 1.6 µM | – | 2.38% | < 1% | 1.86% | > 100 µM | 4.62% | 2.18% | Activity (liver (rat)): Active; Activity [11]: 5.79% |
| CCCCNC(=O)NS(=O)(=O)c1ccc(OCc2no[n+]([O-])c2C#N)cc1 | – | – | 10.33 nmol | Dose-dependent effect | – | Active | – | – | – | 0.9 µM | – | – | IC50 [13]: 209 µM; Activity [14]: 27.7% |
